In ChEMBL document CHEMBL4513216, “Probing the Open Global Health Chemical Diversity Library for Multistage-Active Starting Points for Next-Generation Antimalarials” (ACS Infect Dis, 2020):

Assay: Toxicity liver stage against HepG2, at 10uM
Format: cell-based
Design: test concentration 10 uM, cell line HepG2-A16-CD81EGFP
Details: human, HepG2-A16-CD81EGFP cells; read-out: INHIBITION
How it was run: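 Uninfected HepG2-A16-CD81EGFP cells, 3 × 10^3 per well, 1536-well, plated on prespotted compound at 10 μM final, parasite-free screening media added to match infected plates; puromycin 10 μM positive, DMSO 0.5% negative; run in parallel with 48 h PbLuc assay at 37 °C, 5% CO2; viability by CellTiter-Glo luminescence, normalized to controls.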

Row | SMILES | cytotoxicity at 10 µM
1 | Cc1cccc(CN2CCN3C(=O)NC[C@H]3C2)n1 | -3.3%
2 | Cc1cc2[nH]c(=O)c(=O)[nH]c2cc1S(=O)(=O)NC1CCCCC1 | -8.41%
3 | O=C(Cn1c(=O)oc2ccccc21)NCC1(O)CCc2ccccc21 (stereo unspecified) | -17.2%
4 | O=C(NCC(F)(F)F)c1ccc(-n2cccn2)nn1 | -8.35%
5 | Cc1ccc2c(c1)C1(CCNCC1)CC2OCC1CC1 (stereo unspecified) | 6.13%
6 | COCc1nnn2c1CN(C(=O)c1ccnnc1)CCC2 | -0.461%
7 | CCCN(CC)C(=O)c1nc2c(n1C)CCN(Cc1ccccc1)C2 | 7.28%
8 | CCOCc1ncn2c1CN(C(=O)Nc1ccccc1)CC2 | 3.54%
9 | CCCNC(=O)c1cc2c(s1)CCN2C(=O)c1ccccc1 | 7.31%
10 | CN(Cc1cccnc1)[C@@H]1CN(c2ccccn2)[C@@H]2CCCO[C@H]12 | 2.78%
11 | COCc1nc2nc(O)c3c(n2n1)NC(=O)CC3c1ccccc1Cl (stereo unspecified) | -20.8%
12 | O=c1[nH]cnc2[nH]c(N3CCNCC3)nc12 | -4.31%
13 | CCN(CC)S(=O)(=O)c1cnccc1N1CCN(C(C)C)CC1 | -5.57%
14 | Cc1cnc(N2CCC3(CCCN(c4ccc(C)nn4)C3)C2)nc1 (stereo unspecified) | -20.7%
15 | O=C(C1CC=CC1)N1C[C@@H]2[C@@H](C1)OCC(=O)N2Cc1cccnc1 | 2.45%
16 | COCC(=O)NCc1ccc(-c2ccccc2C(=O)O)cn1 | -1.53%
17 | Cc1noc(C)c1CC(=O)N1CCC(c2ccn3nccc3n2)CC1 | -0.317%
18 | CNc1cc(CCNC(=O)CC(C)C)nc(-c2ccccn2)n1 | 1.26%
19 | COCC(=O)N1CCC(c2cc3ncccc3c(O)n2)CC1 | -22.7%
20 | c1cnc(N2CCCC(c3n[nH]c4ncccc34)C2)nc1 (stereo unspecified) | -0.64%
21 | Cc1cnn(CC(C)NCc2cccc(C#N)c2)c1 (stereo unspecified) | -2.62%

Row | SMILES | cytotoxicity at 10 µM
22 | CC(C)CN1CCC(C(=O)NCCNC(=O)c2ccco2)CC1 | -5.18%
23 | COc1ccc(-n2cc(CNC(=O)c3cscn3)nn2)cc1 | -2.33%
24 | CCOc1c(F)cccc1C(=O)N(C)CCn1cccn1 | 3.76%
25 | CN1CCC(Nc2ccc(Cl)cc2OCC(F)(F)F)C1=O (stereo unspecified) | 5.02%
26 | O=C(CCn1cnc2cc(F)c(F)cc21)N1CCN(C2CC2)CC1 | -1.54%
27 | Cc1cnn(CC(C)Nc2cnc3ccccc3n2)c1 (stereo unspecified) | 14.5%
28 | CNC(=O)N1CCC(=Cc2ccccc2)CC1 | -1.52%
29 | O=S(=O)(CCCN1CCc2c(ncn2C2CC2)C1)c1ccccc1 | -3.33%
30 | Cn1c(=O)[nH]c2cc(C(=O)OCC(F)F)ccc21 | -17.3%
31 | CCOc1ncccc1CNC(=O)c1csc(Br)c1 | 0.291%
32 | CC1(C)CC1C(=O)NS(=O)(=O)Cc1cc(-c2ccccc2)no1 (stereo unspecified) | -11%
33 | Cc1ccccc1C1CCN(C(=O)CCNS(C)(=O)=O)C1 (stereo unspecified) | -1.03%
34 | CC(=O)N1CCN(C(=O)CCNc2snc(Cl)c2C#N)CC1 | -0.367%
35 | CCCc1nnc(NC(=O)NC(CCO)c2cccs2)s1 (stereo unspecified) | -7.38%
36 | O=C(NC1CCCN(c2ccc(OC(F)F)cc2)C1)c1cnccn1 (stereo unspecified) | 0%
37 | NC(=O)C1CCCN1C(=O)c1cccc2c1OCO2 (stereo unspecified) | -9.56%
38 | CCN1C(=O)C2(CCCCC2)NC12CCSCC2 | -149%
39 | Cc1nc(-c2ccccc2)n(CC(=O)NC(C)C2CC2)n1 (stereo unspecified) | 7.44%
40 | CC(C)C(Sc1nnc(NC2CC2)s1)C(=O)NCc1cccnc1 (stereo unspecified) | -5.49%
41 | CCNC(=O)N1CCc2ccc(NC(=O)NCCOCC)cc21 | -3.86%
42 | O=C(CCc1ccc(Cl)cc1)N1CCC(O)(C(F)(F)F)C1 (stereo unspecified) | 1.16%

Row | SMILES | cytotoxicity at 10 µM
43 | O=C(NCCCN1CCOCC1)c1cc(-c2ccco2)[nH]n1 | -15.4%
44 | C1CCCN(c2nc(C3CC3)ns2)CC1 | -12.3%
45 | CC1c2ncc(COCC3CC3)n2CCN1C(=O)c1ccnnc1 (stereo unspecified) | 4.66%
46 | CN(C)S(=O)(=O)CCNc1ncc2c(n1)CCN2c1ccccc1 | -5.6%
47 | CCCN1CCN(Cc2nc3ccccc3[nH]2)[C@H]2CS(=O)(=O)C[C@H]21 | -137%
48 | Cn1c(Cn2ccnc2)nnc1C1CCN(C(=O)c2cccnc2)CC1 | -96.4%
49 | CSc1ccccc1CN1C[C@H]2C(=O)N(CC3CC3)C[C@@]2(C(=O)O)C1 | 0.666%
50 | COc1ccccc1C(=O)N1CCN(C(=O)CCn2ccnc2)CC1 | -148%
51 | CC(C)(C)NC(=O)N1CCCn2nc(C(=O)Nc3ccccc3)cc2C1 | 8.88%
52 | O=C(N[C@@H]1CCN(Cc2ccc(F)cc2F)C[C@H]1O)c1cccnc1 | -10.4%
53 | CCCOCC1CCN(C(=O)c2cnc(-c3cccnc3)nc2O)C1 (stereo unspecified) | -2.55%
54 | Cc1ccsc1C(CNC(=O)c1cc(=O)[nH]c(=O)[nH]1)N(C)C (stereo unspecified) | 8.99%
55 | CCc1cc(CN2CCC(CCC(=O)Nc3ccccc3Cl)CC2)on1 | 5.27%
56 | Cc1nc[nH]c1CN1CCCn2nc(CN3CCC(F)(F)CC3)cc2C1 | 0.13%
57 | CCNC(=O)[C@@H]1CCCN1C(=O)c1cccc(CCC(C)(C)O)c1 | 9.91%
58 | Cn1cc(C2CCCN2C(=O)c2ccc(OCC3CC3)nc2)cn1 (stereo unspecified) | -7.77%
59 | O=C(c1cc(C2CC2)[nH]n1)N1CCN(Cc2ccccc2)CC1 | -5.94%
60 | CC(NCc1ccc(F)cc1)c1ccc2[nH]c(=O)[nH]c2c1 (stereo unspecified) | -9.93%
61 | CCOc1ccc(C(=O)N2CCCC2c2c(C)nn(C)c2Cl)cn1 (stereo unspecified) | -12.4%
62 | Cc1nc(C2CCCN(C(=O)c3cc(-c4ccccc4)[nH]n3)C2)no1 (stereo unspecified) | -7.99%
63 | CC(C)COCC(NC(=O)c1cnccn1)c1ccco1 (stereo unspecified) | -13.8%

Row | SMILES | cytotoxicity at 10 µM
64 | CCc1noc(CN2CCN(C(=O)N(C)C)CC2)n1 | -4.97%
65 | O=C(NCc1nnc2ccccn12)N1CCc2sccc2C1 | -1.25%
66 | CNC(=O)[C@@H](c1ccccc1F)N1CCC[C@H]1C(=O)NC1CCOCC1 | -3.73%
67 | Fc1ccc(CN[C@@H]2COC[C@H]2c2ccc(F)cc2)cc1 | 2.57%
68 | O=S(=O)(c1cccs1)N1CC[C@H]2[C@H]1CCN2c1ncccn1 | -0.861%
69 | Cc1ccoc1C(=O)N1C[C@@H](N2CCN(C)CC2)[C@H]2OCCC[C@H]21 | 7.1%
70 | CC(C)C(=O)N1CCCC2(CCCN2CC2CCCC2)C1 (stereo unspecified) | 5.25%
71 | O=C(O)c1c(-c2cncnc2)ncc2c1CCN(Cc1ccco1)C2 | -2.69%
72 | CN(Cc1cccnc1)[C@@H]1CN(Cc2nccn2C)[C@@H]2CCCO[C@H]12 | -9.46%
73 | CCN1CCCC12CCN(C(=O)c1nccn1C)CC2 | 7.89%
74 | Cc1ccc(CN2CCC[C@]3(C(=O)O)CN(CC4CC4)C[C@@H]3C2)s1 | -112%
75 | c1cncc(OCc2noc3c2CN(Cc2cccs2)CC3)c1 | 9.95%
76 | CN(C)C(=O)c1n[nH]c2c1CN(Cc1ccccn1)CC2 | 3.17%
77 | COc1ccc(CN2C[C@@H]3COC[C@@H](CC(=O)N4CCCC4)[C@@H]3C2)cc1 | -18.8%
78 | CC[C@@H]1N(Cc2nccs2)CCC[C@]12CCC(=O)N2C | 0.287%
79 | CCN1CCC2(CC1)C(=O)Nc1ccc(C(=O)NC)cc12 | -0.697%
80 | O=C(c1ccoc1)N1CCO[C@]2(CCC[C@@H]2COCc2cccnc2)C1 | 6.32%
81 | CC(c1ccncc1)n1cc2nc(N(C)C)[nH]cc-2c1=O (stereo unspecified) | -3.64%
